Screening results: PubChem BioAssay, several laboratories
Beta2AR agonist – activates human beta-2 adrenergic receptor causing internalization | AID 504454 | response, % (concentration not given with the values) | actives 0.43% (n = 340,000) | Am2.2-beta2AR cells, FAP receptor internalization, flow cytometry;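 active = response above a set limit, near 3 SD of response in nonfluorescent compounds, cut at about 42% in these data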
Target sequence (P07550 whole entry, looked up): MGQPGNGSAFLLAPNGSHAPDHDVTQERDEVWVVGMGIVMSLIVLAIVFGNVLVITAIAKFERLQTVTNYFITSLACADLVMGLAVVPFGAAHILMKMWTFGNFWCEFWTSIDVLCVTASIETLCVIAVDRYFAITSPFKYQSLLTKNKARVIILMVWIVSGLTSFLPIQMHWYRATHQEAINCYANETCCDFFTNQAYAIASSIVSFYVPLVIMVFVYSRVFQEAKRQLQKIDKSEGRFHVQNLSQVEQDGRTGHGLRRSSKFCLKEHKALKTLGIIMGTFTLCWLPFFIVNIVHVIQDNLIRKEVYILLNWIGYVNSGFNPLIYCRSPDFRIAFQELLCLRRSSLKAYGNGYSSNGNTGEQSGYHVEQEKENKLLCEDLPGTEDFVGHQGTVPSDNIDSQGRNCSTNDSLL
CHOP inh – blocks CHOP induction under ER stress. CHO-K1 CHOP-promoter luciferase, tunicamycin-induced, 15-18 h. inhibition, % at 10 µM. actives 3.8% (n = 220,000);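 active = compounds that reduced the stress-induced luciferase reporter signal by more than about 70% of percent inhibition, limit read from the data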;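 also: 0% = tunicamycin plus vehicle and 100% = wells without tunicamycin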
VLA-4 inh – inhibition in a human VLA-4 binding assay | P13612 | VLA-4 expressing cells, ligand binding flow cytometry | inhibition, % (about 7 µM as worked out from the volumes in the protocol) | actives 0.2% (n = 330,000) | AID 2557; in the data active = inhibition above about 50%
XBP1 UPR activ – activators of adaptive arm of unfolded protein response (XBP1). CHO-XBP1 luciferase reporter, IRE1-XBP1 UPR activation, luminescence; percent of tunicamycin response, DMSO as zero. activation, % at 20 µM. actives 0.33% (n = 330,000);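 active = versus positive control, 20 µM dose yields 30% or more activation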;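 also: 100% = tunicamycin at 10 µg/mL and 0% = DMSO only wells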
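Assay system: CHO-XBP1 luciferase reporter cells; Schedule: 6 h treatment, 37 °C; Detection: glow luminescence from Steady-Glo reagent; Benchmarks: high control tunicamycin 10 µg/mL final, low control DMSO vehicle only.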
CHOP UPR activ – apoptotic UPR (CHOP) activation | actives 0.34% (n = 330,000) | AID 449763 | CHO-CHOP luciferase reporter, luminescence; percent of tunicamycin response over DMSO baseline | activation, % at 10 µM;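 active = at 10 µM dose, activation of 40% or more, normalized to positive control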;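 also: 100% = tunicamycin at 10 µg/mL and 0% = DMSO alone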
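Material: CHO-CHOP cells, stable luciferase reporter of PERK-eIF2a-CHOP signalling; quantity: 500 reporter cells seeded per well; buffer or medium: F12 medium containing 10% fetal bovine serum; compound: one dose, 10 µM in 0.5% DMSO; incubation: 6 h compound treatment, 37 °C; measured by: Steady-Glo luciferase luminescence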
Beta2AR ag CP1 – activates human beta-2 adrenergic receptor | shares compounds with Beta2AR agonist | Am2.2-beta2AR cells, FAP surface receptor, flow cytometry; hits give low values | percent response (surface receptor), % at 10 µM | actives 25% (n = 1,100) | AID 540358;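 active = surface receptor percent response at or below 58%, roughly 3 SD from nonfluorescent compounds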
B2AR FAP counter – fluorescence artifact in beta-2AR agonist FAP counterscreen. AID 588765. 1,100 tested, under 10 active. shares compounds with Beta2AR agonist. Am2.2 cells, FAP fluorogen flow cytometry; hits give low values. calls only at 10 µM;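 active = percent response below a set limit in fluorescence channel 1 and below 50% in channel 8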
Starred values were filed as active, the others as inactive. The full list was thinned out, with hits kept by preference.

Results for O=c1cc(Cc2nnc(SCc3ccccc3)n2-c2ccc(Cl)cc2)[nH]c(=O)[nH]1 ?
Beta2AR agonist: -3.8; CHOP inh: -1.9; VLA-4 inh: 1.8; XBP1 UPR activ: -1.4; CHOP UPR activ: -0.7

What do the screens show for `Cc1ccc(OCC(=O)Nc2ccc(S(=O)(=O)N3CCCC3)cc2)cc1`?
Beta2AR agonist: 1.1; VLA-4 inh: 21.2; XBP1 UPR activ: 3.0; CHOP UPR activ: -0.4

What do the screens show for `Cc1ccccc1-c1nn(-c2ccc(F)cc2F)cc1CNCCCN(C)C`?
Beta2AR agonist: 17.6; CHOP inh: -33.2; VLA-4 inh: 16.0; XBP1 UPR activ: 0.5; CHOP UPR activ: 1.0

How did CCCOc1cc(C)c(S(=O)(=O)NC2CC(C)(C)NC(C)(C)C2)cc1C do in these assays?
Beta2AR agonist: -10.6; CHOP inh: 27.6; VLA-4 inh: 12.0; XBP1 UPR activ: 0.7; CHOP UPR activ: -1.0

How did N#C/C(=C/c1ccc2c(c1)OCO2)C(=O)Nc1ccc(O)cc1 do in these assays?
Beta2AR agonist: -1.2; CHOP inh: -77.9; VLA-4 inh: -1.7; XBP1 UPR activ: 3.4; CHOP UPR activ: 4.4

Results for COc1ccc(C(=O)CCC(=O)Nc2ccc(N3CCCCC3)cc2)cc1OC ?
Beta2AR agonist: 72.3*; VLA-4 inh: 3.3; XBP1 UPR activ: -4.1; CHOP UPR activ: 1.3; Beta2AR ag CP1: 97.7; B2AR FAP counter: inactive

What do the screens show for `COc1ccccc1N=C1NC(=O)/C(=C/c2ccc(N(C)C)cc2)S1`?
Beta2AR agonist: -34.4; VLA-4 inh: -67.3; XBP1 UPR activ: 6.3; CHOP UPR activ: 4.3

What do the screens show for `CCN(c1ccc(NC(=O)c2ccc(N3CCCC3=O)cc2)cc1)C(C)C`?
Beta2AR agonist: 1.8; VLA-4 inh: -6.9; XBP1 UPR activ: -4.2; CHOP UPR activ: 2.0

Results for COc1ccc(C(=O)NNC(=O)c2cccc(F)c2)cc1 ?
Beta2AR agonist: 1.0; CHOP inh: 0.4; VLA-4 inh: 18.1; XBP1 UPR activ: -0.7; CHOP UPR activ: 2.7

What do the screens show for `CCOC(=O)[C@@H]1[C@H]2COc3ccccc3[C@@H]2N2C(=O)N(c3cccc(F)c3)C(=O)[C@]12C`?
Beta2AR agonist: -1.9; VLA-4 inh: 2.5; XBP1 UPR activ: -1.2; CHOP UPR activ: -0.7

What do the screens show for `Brc1ccc(-c2nnc(Cc3ccccc3)o2)cc1`?
Beta2AR agonist: -14.0; CHOP inh: 2.8; VLA-4 inh: 1.6; XBP1 UPR activ: 2.8; CHOP UPR activ: 5.4; Beta2AR ag CP1: 133.2; B2AR FAP counter: inactive

What do the screens show for `O=C1CC2(CCCCC2)Oc2ccccc21`?
Beta2AR agonist: -6.5; VLA-4 inh: 9.7; XBP1 UPR activ: 1.3; CHOP UPR activ: -1.7

How did CN(C(=O)c1ccc(NC(=O)Cc2cccc(NC(=O)C3CCN(C(=O)C4CC4)CC3)c2)cc1)C1CC1 do in these assays?
Beta2AR agonist: -5.8; Beta2AR ag CP1: 117.2; B2AR FAP counter: inactive

How did COc1ccc(-c2nnc(COc3ccc(Br)cc3C)o2)cc1 do in these assays?
Beta2AR agonist: -3.6; VLA-4 inh: 2.9; XBP1 UPR activ: -0.9; CHOP UPR activ: -1.0; Beta2AR ag CP1: 107.3; B2AR FAP counter: inactive

What do the screens show for `Cc1ccc(Cn2nc(C)c(NC(=O)CSc3nc4c(c(C(F)(F)F)n3)CCc3ccccc3-4)c2C)cc1`?
Beta2AR agonist: 46.0*; CHOP inh: 40.2; VLA-4 inh: -45.3; Beta2AR ag CP1: 73.4; B2AR FAP counter: inactive

What do the screens show for `CC(=O)Nc1cc(S(=O)(=O)Nc2ccccc2)c(C)cc1C`?
Beta2AR agonist: 46.8*; CHOP inh: 21.5; VLA-4 inh: 23.8; XBP1 UPR activ: -2.3; CHOP UPR activ: 2.8; Beta2AR ag CP1: 115.0; B2AR FAP counter: inactive

Results for C[C@H]1CN([C@@H](C)CO)C(=O)c2cc(NS(=O)(=O)c3ccc(Cl)cc3)ccc2O[C@@H]1CN(C)CC1CCCCC1 ?
Beta2AR agonist: 1.1; VLA-4 inh: 3.4; XBP1 UPR activ: 2.5; CHOP UPR activ: -1.4

Results for Cc1ccccc1Cn1cc(NC(=O)c2cc3nc(-c4ccco4)cc(C(F)(F)F)n3n2)cn1 ?
Beta2AR agonist: -0.5; CHOP inh: -25.9; VLA-4 inh: 4.2; XBP1 UPR activ: -3.0; CHOP UPR activ: -1.4

Results for C=CCn1c(SCc2ccccc2Cl)nnc1-c1sc2nc(C)cc(C)c2c1N ?
Beta2AR agonist: 110.1*; CHOP inh: 1.1; VLA-4 inh: 4.8; XBP1 UPR activ: -0.7; CHOP UPR activ: -0.9; Beta2AR ag CP1: 17.3*; B2AR FAP counter: inactive

Results for CCCCC(=O)Nc1ccc(C(=O)N(CC)c2ccccc2C)cc1 ?
Beta2AR agonist: 62.7*; CHOP inh: 8.0; VLA-4 inh: 15.1; XBP1 UPR activ: -3.3; CHOP UPR activ: 0.5; Beta2AR ag CP1: 73.5; B2AR FAP counter: inactive

What do the screens show for `Cc1cccc(OCC(=O)Nc2ccc3c(c2)nc(CCN2CCN(C)CC2)n3C)c1`?
Beta2AR agonist: -0.6; CHOP inh: -4.2; VLA-4 inh: -3.4; XBP1 UPR activ: -0.8; CHOP UPR activ: 1.4; Beta2AR ag CP1: 112.3; B2AR FAP counter: inactive

What do the screens show for `C=CCn1c(SCC(=O)NC2CCCC2)nc2scc(-c3ccco3)c2c1=O`?
Beta2AR agonist: -7.7; CHOP inh: -20.1; VLA-4 inh: 4.6; XBP1 UPR activ: -0.2; CHOP UPR activ: 0.5

What do the screens show for `CCc1ccc(C2(O)CC(C(F)(F)F)=NN2C(=O)Cc2ccc([N+](=O)[O-])cc2)cc1` (stereo not drawn)?
Beta2AR agonist: 1.2; CHOP inh: 65.3; VLA-4 inh: 6.4; XBP1 UPR activ: -2.9; CHOP UPR activ: 0.3

Results for COc1ccccc1CCC(=O)Nc1cccc(S(=O)(=O)N2CCCCCC2)c1 ?
Beta2AR agonist: 54.0*; VLA-4 inh: 5.3; XBP1 UPR activ: -0.7; CHOP UPR activ: -0.6; Beta2AR ag CP1: 10.2*; B2AR FAP counter: inactive

Results for O=C(CC1Oc2ccccc2NC1=O)NCCc1ccccc1 (stereo not drawn) ?
Beta2AR agonist: 44.0*; CHOP inh: 14.4; VLA-4 inh: 17.1; XBP1 UPR activ: -1.4; CHOP UPR activ: -2.0; Beta2AR ag CP1: 98.2; B2AR FAP counter: inactive

Results for CC1=C/C(=N\NC(=S)NCc2ccccc2)CC1 ?
Beta2AR agonist: -1.7; CHOP inh: -53.0; VLA-4 inh: -14.2; XBP1 UPR activ: 3.6; CHOP UPR activ: 2.0; Beta2AR ag CP1: 102.2; B2AR FAP counter: inactive

What do the screens show for `N#Cc1nc(Cc2ccccc2)oc1NCc1cccnc1`?
Beta2AR agonist: -7.7; CHOP inh: -15.9; VLA-4 inh: 8.5; XBP1 UPR activ: 0.7; CHOP UPR activ: -2.2

Results for CN1CCCC(CC2c3ccccc3Sc3ccccc32)C1 (stereo not drawn) ?
Beta2AR agonist: 36.9; VLA-4 inh: 14.4; XBP1 UPR activ: -5.7; CHOP UPR activ: 1.2; Beta2AR ag CP1: 80.5; B2AR FAP counter: inactive
